# Results taken from ChEMBL document CHEMBL3751804, “Carbazole-containing sulfonamides and sulfamides: Discovery of cryptochrome modulators as antidiabetic agents” (Bioorg Med Chem Lett, 2016).
# Columns and labels:
# [1] = target: T1, Period circadian protein homolog 2 (Homo sapiens) (UniProt O15055); assay: Reduction of amplitude effect of PER2 in human U2OS cells harboring Per2-dLuc luciferase reporter gene assessed as effects on circadian rhythms; format: cell-based
# T1 sequence (whole entry): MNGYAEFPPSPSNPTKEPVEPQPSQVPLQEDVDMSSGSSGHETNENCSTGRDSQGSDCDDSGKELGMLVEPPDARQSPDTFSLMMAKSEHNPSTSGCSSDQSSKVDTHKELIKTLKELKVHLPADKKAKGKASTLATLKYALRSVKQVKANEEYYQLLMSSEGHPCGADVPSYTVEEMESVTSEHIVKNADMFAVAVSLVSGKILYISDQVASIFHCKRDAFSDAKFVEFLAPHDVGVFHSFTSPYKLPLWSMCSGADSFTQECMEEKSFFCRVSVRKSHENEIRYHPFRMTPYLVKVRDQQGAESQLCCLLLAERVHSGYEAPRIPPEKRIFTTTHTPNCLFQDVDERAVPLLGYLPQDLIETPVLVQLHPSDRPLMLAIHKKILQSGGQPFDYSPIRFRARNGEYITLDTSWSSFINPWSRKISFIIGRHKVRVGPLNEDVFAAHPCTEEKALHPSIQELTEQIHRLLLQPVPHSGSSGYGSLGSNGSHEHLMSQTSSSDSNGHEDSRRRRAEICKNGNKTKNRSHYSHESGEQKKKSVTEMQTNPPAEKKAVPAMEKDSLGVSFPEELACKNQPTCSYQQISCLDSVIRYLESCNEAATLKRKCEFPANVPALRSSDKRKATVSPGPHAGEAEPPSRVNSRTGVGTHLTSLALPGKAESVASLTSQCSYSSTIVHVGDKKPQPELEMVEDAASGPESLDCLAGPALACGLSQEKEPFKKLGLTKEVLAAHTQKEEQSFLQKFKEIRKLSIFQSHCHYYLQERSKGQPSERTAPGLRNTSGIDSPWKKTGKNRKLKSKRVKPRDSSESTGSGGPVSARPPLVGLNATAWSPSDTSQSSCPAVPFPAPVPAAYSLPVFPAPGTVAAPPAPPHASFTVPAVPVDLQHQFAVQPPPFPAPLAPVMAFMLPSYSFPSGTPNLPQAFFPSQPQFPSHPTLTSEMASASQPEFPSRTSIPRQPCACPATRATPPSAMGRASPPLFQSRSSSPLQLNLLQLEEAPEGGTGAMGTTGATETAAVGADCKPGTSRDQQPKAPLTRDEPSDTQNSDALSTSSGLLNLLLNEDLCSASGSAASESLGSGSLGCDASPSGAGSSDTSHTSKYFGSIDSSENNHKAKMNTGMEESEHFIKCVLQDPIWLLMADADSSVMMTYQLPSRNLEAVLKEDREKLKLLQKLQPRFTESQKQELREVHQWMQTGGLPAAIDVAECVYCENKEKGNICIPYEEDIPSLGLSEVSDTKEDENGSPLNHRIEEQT
# Procedure, shortened: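 Human osteosarcoma U2OS cells carrying a Per2-dLuc luciferase reporter, treated continuously; circadian luminescence rhythm amplitude followed. 8-point threefold dilution series; EC50 taken as concentration giving 50% of the compound's own maximal response (titrations without plateau give no EC50).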
# [2] = Mean plasma residence time in po dosed ICR mouse; format: ADME, organism-based
# Procedure, shortened: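 Male ICR mice dosed orally; plasma concentrations followed to derive mean plasma residence time (h).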
# Salmonella typhimurium = assay: Genotoxicity in Salmonella typhimurium by Ames assay; format: toxicity, organism-based; conditions: salmonella enterica subsp. enterica serovar typhimurium
# [3] = target: Voltage-gated inwardly rectifying potassium channel KCNH2 (Homo sapiens, UniProt Q12809); assay: Inhibition of human ERG
# Mus musculus = assay: Antidiabetic activity in diet-induced obese C57BL/6J mouse model assessed as reduction of glucose AUC at 100 mg/kg, qd for 7 days; format: functional; set-up: scale not given: the % may be the effect or the level left
# Procedure, shortened: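 Diet-induced obese C57BL/6J mice (25 weeks old, high-fat diet for 19 weeks) dosed 100 mg/kg once daily for 7 days, then given an oral glucose tolerance test; glucose clearance expressed as percent reduction in glucose AUC.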
# Sequence of Voltage-gated inwardly rectifying potassium channel KCNH2 (Q12809 whole entry): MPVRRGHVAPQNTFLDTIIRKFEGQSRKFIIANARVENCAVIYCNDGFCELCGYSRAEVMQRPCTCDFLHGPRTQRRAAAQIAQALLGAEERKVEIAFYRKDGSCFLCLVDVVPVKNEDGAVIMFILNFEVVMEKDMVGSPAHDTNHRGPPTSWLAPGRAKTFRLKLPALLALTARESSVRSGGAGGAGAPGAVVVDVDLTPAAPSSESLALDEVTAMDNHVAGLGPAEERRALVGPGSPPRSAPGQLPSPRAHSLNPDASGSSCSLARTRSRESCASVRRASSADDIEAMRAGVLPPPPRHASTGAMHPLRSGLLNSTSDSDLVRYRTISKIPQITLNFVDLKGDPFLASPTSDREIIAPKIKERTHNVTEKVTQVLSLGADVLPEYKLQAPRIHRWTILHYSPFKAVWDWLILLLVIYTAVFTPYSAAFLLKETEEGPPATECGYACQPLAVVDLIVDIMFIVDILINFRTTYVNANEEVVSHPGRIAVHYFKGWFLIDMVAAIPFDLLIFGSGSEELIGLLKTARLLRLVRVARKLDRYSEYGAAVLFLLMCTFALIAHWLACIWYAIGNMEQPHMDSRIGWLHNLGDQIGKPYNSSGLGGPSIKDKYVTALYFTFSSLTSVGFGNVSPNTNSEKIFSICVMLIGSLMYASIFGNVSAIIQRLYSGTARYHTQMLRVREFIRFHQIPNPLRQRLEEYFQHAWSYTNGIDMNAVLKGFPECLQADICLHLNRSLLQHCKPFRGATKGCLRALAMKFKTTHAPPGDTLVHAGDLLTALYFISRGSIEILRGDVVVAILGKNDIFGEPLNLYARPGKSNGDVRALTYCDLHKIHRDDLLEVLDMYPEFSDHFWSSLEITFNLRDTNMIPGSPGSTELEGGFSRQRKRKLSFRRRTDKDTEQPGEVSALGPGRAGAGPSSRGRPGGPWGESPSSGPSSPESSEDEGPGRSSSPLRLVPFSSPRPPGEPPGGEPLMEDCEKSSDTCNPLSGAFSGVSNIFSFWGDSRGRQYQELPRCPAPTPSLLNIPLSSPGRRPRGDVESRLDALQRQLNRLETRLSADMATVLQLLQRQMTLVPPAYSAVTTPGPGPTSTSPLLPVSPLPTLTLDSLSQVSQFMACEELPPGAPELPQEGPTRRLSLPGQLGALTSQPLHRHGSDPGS
SMILES,Activity [1],other results
O=S(=O)(C1CC1)N(Cc1ccco1)CC(O)Cn1c2ccccc2c2ccccc21 (stereo unspecified),Dose-dependent effect,
O=S1(=O)CCN1CC(O)Cn1c2ccccc2c2ccccc21 (stereo unspecified),Dose-dependent effect,
O=S(=O)(c1ccccc1)N(Cc1ccco1)CC(O)Cn1c2ccccc2c2ccccc21 (stereo unspecified),Dose-dependent effect,
CS(=O)(=O)N(Cc1ccccc1)CC(O)Cn1c2ccccc2c2ccccc21 (stereo unspecified),Dose-dependent effect,
CC(C)CN(CC(O)Cn1c2ccccc2c2ccccc21)S(C)(=O)=O (stereo unspecified),Dose-dependent effect,
O=S1(=O)NCCCN1CC(O)Cn1c2ccccc2c2ccccc21 (stereo unspecified),Dose-dependent effect,MRT [2]: 5.12 h
COCCN(CC(O)Cn1c2ccccc2c2ccccc21)S(C)(=O)=O (stereo unspecified),Dose-dependent effect,
CS(=O)(=O)N(CC(O)Cn1c2ccccc2c2ccccc21)C1CCCC1 (stereo unspecified),Dose-dependent effect,
CS(=O)(=O)N(CC(O)Cn1c2ccccc2c2ccccc21)c1ccc(F)cc1 (stereo unspecified),Dose-dependent effect,
O=S1(=O)COCCN1CC(O)Cn1c2ccccc2c2ccccc21 (stereo unspecified),Dose-dependent effect,
CS(=O)(=O)N(CC(O)Cn1c2ccccc2c2ccccc21)C1CCOCC1 (stereo unspecified),Dose-dependent effect,
O=S(=O)(C1CCOC1)N(Cc1ccco1)CC(O)Cn1c2ccccc2c2ccccc21 (stereo unspecified),Dose-dependent effect,
CS(=O)(=O)N(CC(O)Cn1c2ccccc2c2ccccc21)C1CC(F)(F)C1 (stereo unspecified),Dose-dependent effect,
CS(=O)(=O)N(CC(O)Cn1c2ccccc2c2ccccc21)C1CCCCC1 (stereo unspecified),Dose-dependent effect,
CS(=O)(=O)N(CC(O)Cn1c2ccccc2c2ccccc21)c1cccc(F)c1 (stereo unspecified),Dose-dependent effect,
CS(=O)(=O)N(CC(O)Cn1c2ccccc2c2ccccc21)C1CC1 (stereo unspecified),Dose-dependent effect,
O=S(=O)(C1CCCCC1)N(Cc1ccco1)CC(O)Cn1c2ccccc2c2ccccc21 (stereo unspecified),Dose-dependent effect,
CN1CCN(CC(O)Cn2c3ccccc3c3ccccc32)S1(=O)=O (stereo unspecified),Dose-dependent effect,
CC(C)N(CC(O)Cn1c2ccccc2c2ccccc21)S(C)(=O)=O (stereo unspecified),Dose-dependent effect,
O=S(=O)(Cc1ccccc1)N(Cc1ccco1)CC(O)Cn1c2ccccc2c2ccccc21 (stereo unspecified),Dose-dependent effect,
CCS(=O)(=O)N(Cc1ccco1)CC(O)Cn1c2ccccc2c2ccccc21 (stereo unspecified),Dose-dependent effect,
CS(=O)(=O)N(CC(O)Cn1c2ccccc2c2ccccc21)C1CCC1 (stereo unspecified),Dose-dependent effect,

# Second part, led by results:
Activity [1],SMILES,other results
Dose-dependent effect,CCCCS(=O)(=O)N(Cc1ccco1)CC(O)Cn1c2ccccc2c2ccccc21 (stereo unspecified),
Dose-dependent effect,O=S1(=O)NCCN1CC(O)Cn1c2ccccc2c2ccccc21 (stereo unspecified),
Dose-dependent effect,CCCS(=O)(=O)N(Cc1ccco1)CC(O)Cn1c2ccccc2c2ccccc21 (stereo unspecified),
Dose-dependent effect,O=S1(=O)CCCCN1CC(O)Cn1c2ccccc2c2ccccc21 (stereo unspecified),
Dose-dependent effect,CS(=O)(=O)N(CC(O)Cn1c2ccccc2c2ccccc21)c1ccccc1 (stereo unspecified),
Dose-dependent effect,COCCS(=O)(=O)N(Cc1ccco1)CC(O)Cn1c2ccccc2c2ccccc21 (stereo unspecified),
Dose-dependent effect,CS(=O)(=O)N(CC(O)Cn1c2ccccc2c2ccccc21)C1CCC(F)(F)CC1 (stereo unspecified),
Dose-dependent effect,CCN(CC(O)Cn1c2ccccc2c2ccccc21)S(C)(=O)=O (stereo unspecified),
Dose-dependent effect,CN1CCCN(CC(O)Cn2c3ccccc3c3ccccc32)S1(=O)=O (stereo unspecified),
Dose-dependent effect,CCCN(CC(O)Cn1c2ccccc2c2ccccc21)S(C)(=O)=O (stereo unspecified),
Dose-dependent effect,CS(=O)(=O)NCC(O)Cn1c2ccccc2c2ccccc21 (stereo unspecified),MRT [2]: 1.92 h
Dose-dependent effect,O=S1(=O)CCCN1CC(O)Cn1c2ccccc2c2ccccc21 (stereo unspecified),Activity (Salmonella typhimurium): Non-toxic; MRT [2]: 7.63 h; inhibition (INH) [3]: Not Active; Activity (Mus musculus): 41%
Dose-dependent effect,CC(C)CS(=O)(=O)N(Cc1ccco1)CC(O)Cn1c2ccccc2c2ccccc21 (stereo unspecified),
Dose-dependent effect,CN(CC(O)Cn1c2ccccc2c2ccccc21)S(C)(=O)=O (stereo unspecified),MRT [2]: 3.01 h
Dose-dependent effect,CC(C)S(=O)(=O)N(Cc1ccco1)CC(O)Cn1c2ccccc2c2ccccc21 (stereo unspecified),
Dose-dependent effect,CS(=O)(=O)N(CC(O)Cn1c2ccccc2c2ccccc21)c1ccccc1F (stereo unspecified),
Dose-dependent effect,CS(=O)(=O)N(CC(O)Cn1c2ccccc2c2ccccc21)C1COC1 (stereo unspecified),
